Results: ChEMBL document CHEMBL3414529, “Discovery and optimization of novel dual dithiocarbamates as potent anticancer agents” (Eur J Med Chem, 2015)

Legend:
[1] = Antiproliferative activity against human H460 cells assessed as inhibition of cell growth after 72 hrs by MTT method; assay type: functional, cell-based; conditions: NCI-H460, 72 h
Method in brief: (§1)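 Tumor cells seeded in 100 µL suspension, 24 h preincubation at 37 °C, 5% CO2. Serial dilutions of compound then added for 72 h; DMSO controls at 0.5% final. Surviving cells quantified by MTT, OD read at 492/620 nm. IC50 is the concentration giving 50% growth inhibition, taken from dose-response curves of a triplicate experiment.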

[2] = test system: HepG2; test: Antiproliferative activity against human HepG2 cells assessed as inhibition of cell growth after 72 hrs by MTT method; assay type: functional, cell-based; conditions: HepG2, 72 h; method in brief: as §1
[3] = test system: MCF7; test: Antiproliferative activity against human MCF7 cells assessed as inhibition of cell growth after 72 hrs by MTT method; assay type: functional, cell-based; conditions: MCF7, 72 h; method in brief: as §1
[4] = test system: MDA-MB-453; test: Antiproliferative activity against human MDA-MB-453 cells assessed as inhibition of cell growth after 72 hrs by MTT method; assay type: functional, cell-based; conditions: MDA-MB-453, 72 h; method in brief: as §1
[5] = test system: SW480; test: Antiproliferative activity against human SW480 cells assessed as inhibition of cell growth after 72 hrs by MTT method; assay type: functional, cell-based; conditions: SW480, 72 h; method in brief: as §1
[6] = test system: NCI-H522; test: Antiproliferative activity against human NCI-H522 cells assessed as inhibition of cell growth after 72 hrs by MTT method; assay type: functional, cell-based; conditions: NCI-H522, 72 h; method in brief: as §1
[7] = Antiproliferative activity against human PC3 cells assessed as inhibition of cell growth after 72 hrs by MTT method; assay type: functional, cell-based; conditions: PC-3, 72 h; method in brief: as §1
[8] = Antiproliferative activity against human H1299 cells assessed as inhibition of cell growth after 72 hrs by MTT method; assay type: functional, cell-based; conditions: NCI-H1299, 72 h; method in brief: as §1
[9] = test system: A-375; test: Antiproliferative activity against human A375 cells assessed as inhibition of cell growth after 72 hrs by MTT method; assay type: functional, cell-based; conditions: A-375, 72 h; method in brief: as §1
[10] = Antiproliferative activity against human COLO205 cells assessed as inhibition of cell growth after 72 hrs by MTT method; assay type: functional, cell-based; conditions: COLO 205, 72 h; method in brief: as §1
[11] = Antiproliferative activity against human LO2 cells assessed as inhibition of cell growth after 72 hrs by Alamar Blue method; assay type: cell-based; conditions: L02, 72 h
Method in brief: (§2)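 Non-tumor cells seeded at 3.5 × 10³ cells/mL, 100 µL each, preincubated 24 h at 37 °C, 5% CO2. Serial dilutions then added for 72 h; DMSO controls at 0.5% final. Surviving cells measured by Alamar Blue, OD read at 492/620 nm. IC50 from a triplicate experiment.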

[12] = test system: HEK293; test: Antiproliferative activity against human HEK293 cells assessed as inhibition of cell growth after 72 hrs by Alamar Blue method; assay type: cell-based; conditions: HEK293, 72 h; method in brief: as §2

Row | SMILES | IC50 [1] [nM] | further results
1 | CN(C)C(=S)SCC(CSC(=S)N(C)C)C(=O)c1ccccc1 | 1930 | –
2 | CN(C)C(=S)SCC(CSC(=S)N(C)C)C(=O)c1ccc(F)cc1 | 1210 | –
3 | CN(C)C(=S)SCC(CSC(=S)N(C)C)C(=O)c1ccccc1F | 920 | –
4 | COc1ccccc1C(=O)C(CSC(=S)N(C)C)CSC(=S)N(C)C | 810 | –
5 | COc1cccc(C(=O)C(CSC(=S)N(C)C)CSC(=S)N(C)C)c1 | 1240 | –
6 | CN(C)C(=S)SCC(CSC(=S)N(C)C)C(=O)c1ccc(OCc2ccccc2)cc1 | 9770 | –
7 | CN(C)C(=S)SCC(CSC(=S)N(C)C)C(=O)c1ccc(O)cc1 | 30000 | –
8 | CN(C)C(=S)SCC(CSC(=S)N(C)C)C(=O)c1cccnc1 | 870 | –
9 | CN(C)C(=S)SCC(CSC(=S)N(C)C)C(=O)c1nccs1 | 840 | –
10 | CN(C)C(=S)SCC(CSC(=S)N(C)C)C(=O)c1ccc[nH]1 | 97300 | –
11 | CN(C)C(=S)SCC(CSC(=S)N(C)C)C(=O)c1cc2ccccc2oc1=O | 660 | –
12 | CN(C)C(=S)SCC(CSC(=S)N(C)C)C(=O)c1csc2ccccc12 | 850 | –
13 | CN(C)C(=S)SCC(CSC(=S)N(C)C)C(=O)c1cnc2ccccc2c1 | 476 | IC50 [2]: 54 nM; IC50 [3]: 23 nM; IC50 [4]: 162 nM; IC50 [5]: 6.35 µM; IC50 [6]: 139 nM; IC50 [7]: 431 nM; IC50 [8]: 622 nM; IC50 [9]: 439 nM; IC50 [10]: 325 nM; IC50 [11]: 13.1 µM; IC50 [12]: 10.8 µM
14 | CN(C)C(=S)SCC(CSC(=S)N(C)C)C(=O)c1ccc2c(c1)ncn2-c1ccccc1 | 2200 | –
15 | CN(C)C(=S)SCC(CSC(=S)N(C)C)C(=O)c1cnn2ccccc12 | 31500 | –
16 | CN(C)C(=S)SCC(CSC(=S)N(C)C)C(=O)c1c(-c2ccccc2)nn2ccccc12 | 4090 | –
17 | CN(C)C(=S)SCC(CSC(=S)N(C)C)C(=O)c1cnn2ncccc12 | 4550 | –
18 | CN(C)C(=S)SCC(CSC(=S)N(C)C)C(=O)c1c(-c2ccccc2)nn2ncccc12 | 58200 | –
19 | CN(C)C(=S)SCC(CSC(=S)N(C)C)C(=O)c1cnc2ccccn12 | 13000 | –
20 | Cc1nc2ccccn2c1C(=O)C(CSC(=S)N(C)C)CSC(=S)N(C)C | 151000 | –
21 | CC(=O)C(CSC(=S)N(C)C)CSC(=S)N(C)C | 890 | –
22 | CCN(CC)C(=S)SCC(CSC(=S)N(CC)CC)C(=O)c1cnc2ccccc2c1 | 5160 | –
23 | CN1CCN(C(=S)SCC(CSC(=S)N2CCN(C)CC2)C(=O)c2cnc3ccccc3c2)CC1 | 2510 | –
24 | O=C(c1cnc2ccccc2c1)C(CSC(=S)N1CCOCC1)CSC(=S)N1CCOCC1 | 580 | –
25 | O=C(c1cnc2ccccc2c1)C(CSC(=S)N1CCCC1)CSC(=S)N1CCCC1 | 790 | –
26 | O=C(c1cnc2ccccc2c1)C(CSC(=S)N1CCCCC1)CSC(=S)N1CCCCC1 | 4650 | –
27 | O=C(c1cnc2ccccc2c1)C(CSC(=S)N1CCSCC1)CSC(=S)N1CCSCC1 | 125000 | –
28 | CN(Cc1cccnc1)C(=S)SCC(CSC(=S)N(C)Cc1cccnc1)C(=O)c1cnc2ccccc2c1 | 1000 | –
